Ki data for two compounds are collected here from ChEMBL document CHEMBL1123437, “Isozyme-specific enzyme inhibitors. 12. C- and N-methylmethionines as substrates and inhibitors of methionine adenosyltransferases of normal and hepatoma rat tissues” (J Med Chem, 1986).

For orientation: Ki means a measure of affinity in units of concentration, obtained from inhibition or displacement.

In assay [1] the target is S-adenosylmethionine synthetase (MAT 1 and MAT 2) (Rattus norvegicus, UniProt P13444+P18298). The assay can be described thus: Competitive inhibitory activity against methionine adenosyltransferase. In kind it is protein assay. The procedure, abridged:
(§1)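 Rat kidney M-2 or Novikoff hepatoma M-T MAT, partially purified. Run at 37 °C, pH 8.2 (Tris, KCl, MgCl2, DTT) with 2 mM MgATP. [14C]Met at five or six levels spanning (0.5–4)×KM, with two inhibitor levels (1–3 mM) and no-inhibitor controls. 10 min, HClO4 stop, phosphocellulose disc counting. Ki from replots of double-reciprocal slopes vs inhibitor concentration.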

For assay [2], the target named is S-adenosylmethionine synthase isoform type-2 (Rattus norvegicus, UniProt P18298). The assay can be described thus: Competitive inhibitory activity against Methionine adenosyltransferase II. The procedure, abridged: as §1

The structures appear in SMILES notation.

Chain of S-adenosylmethionine synthase isoform type-2 (P18298 whole entry, canonical isoform): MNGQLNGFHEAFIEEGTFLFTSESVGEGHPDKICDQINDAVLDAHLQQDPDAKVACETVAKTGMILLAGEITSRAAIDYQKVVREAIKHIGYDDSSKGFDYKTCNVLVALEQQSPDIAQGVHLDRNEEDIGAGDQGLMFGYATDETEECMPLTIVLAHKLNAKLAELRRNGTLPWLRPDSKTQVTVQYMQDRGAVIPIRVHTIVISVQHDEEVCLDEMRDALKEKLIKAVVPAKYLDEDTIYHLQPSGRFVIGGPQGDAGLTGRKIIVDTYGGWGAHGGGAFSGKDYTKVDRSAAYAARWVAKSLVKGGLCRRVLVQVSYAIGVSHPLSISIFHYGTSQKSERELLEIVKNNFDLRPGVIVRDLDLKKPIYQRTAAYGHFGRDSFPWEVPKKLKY

For the compound `CSCC(C)C(N)C(=O)O` (centres undefined), the Ki in assay [1] and in assay [2] was 500 µM in each case.
`CSC(C)C[C@@H](N)C(=O)O` (some centres undefined): the Ki worked out at 3200 µM in assay [1] and 2400 µM in assay [2].
